Screens (PubChem)
TAAR1 agonist – human TAAR1 agonists, primary screen, Fluo-8 calcium fluorescence, CHO RD-HGA16 cells; activation, % at 3 µM; 360,000 tested, 0.99% active; AID 624467, 2012; vehicle wells 0%, saturating PEA agonist 100%; Trace amine-associated receptor 1 (Homo sapiens), Q96RJ0;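 active = activation above the mean activation of all test compounds in the run plus 3 SD, cut at about 38% in these data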
Target sequence (Q96RJ0 whole entry, looked up): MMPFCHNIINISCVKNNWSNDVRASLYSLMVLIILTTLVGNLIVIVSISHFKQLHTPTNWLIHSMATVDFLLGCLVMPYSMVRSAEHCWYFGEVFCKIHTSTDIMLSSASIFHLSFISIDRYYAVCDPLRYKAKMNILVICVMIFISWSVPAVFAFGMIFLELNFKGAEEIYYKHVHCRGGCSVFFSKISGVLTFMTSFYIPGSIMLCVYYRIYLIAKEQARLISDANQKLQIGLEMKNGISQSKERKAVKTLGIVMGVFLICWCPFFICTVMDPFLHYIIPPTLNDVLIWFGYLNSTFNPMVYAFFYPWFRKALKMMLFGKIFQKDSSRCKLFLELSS
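Signal – calcium-sensitive Fluo-8 signal, excitation 470-495, emission 515-575 nm · System – RD-HGA16 (CHO) cells co-expressing Gα16 and hTAAR1 · Incubation – 17-24 h seeding, 75 min 37 °C dye, 30 min RT · Compound dosing – 3 µM single concentration · Repeats – no replicates (n 1)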
TAAR1 antag – human TAAR1 antagonists, primary screen, Fluo-8 calcium fluorescence, CHO RD-HGA16 cells | Trace amine-associated receptor 1 (Homo sapiens), Q96RJ0 | antagonist | inhibition, % at 3 µM | 360,000 tested, 1.5% active;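 active = inhibition above a per-plate cutoff, the mean inhibition of test compounds on that plate plus 3 SD, cut at about 49% in these data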
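Assay system: CHO-derived RD-HGA16 cells stably expressing human TAAR1 plus Gα16. Timing: 140 s kinetic read after compound, 140 s after agonist. Technique: kinetic Fluo-8 calcium fluorescence measurement. Measure: % inhibition of agonist calcium response.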
OXTR ag – human OXTR agonists, primary screen, fluorescence, CHO-OTR cells, Fluo-8 calcium. 320,000 tested, 0.32% active. Fluo-8 calcium fluorescence; normalized: DMSO 0%, oxytocin 100%. activation, % at 3 µM. Oxytocin receptor (Homo sapiens), P30559. AID 2435, 2010;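 active = activation above the mean of all tested compounds plus 3 SD, cutoff set per screening run, cut at about 20% in these data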;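 also: peak over basal fluorescence ratio from a 100 s FLIPR kinetic read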
OXTR potentiate – human OXTR potentiators, primary screen, fluorescence, CHO-OTR cells, Fluo-8 calcium | Oxytocin receptor (Homo sapiens), P30559 | Fluo-8 calcium fluorescence, potentiator mode; 0% = oxytocin EC15, 100% = EC100 | activation, % at 3 µM | 320,000 tested, 0.061% active;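 active = activation above that plate's cutoff, the mean activation of tested compounds plus 3 SD, cut at about 6.6% in these data, passing the limit was not always enough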
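Measured by – Fluo-8 calcium dye fluorescence · Test system – human OTR in CHO cells · Dosing – one concentration, 3.0 µM compound · Controls – EC15 oxytocin alone as 0%, 75 nM oxytocin as 100% · Evaluation – normalized max/min fluorescence ratio, % activation · Timing – 6 min pre-incubation, 100 s read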
V1aR counter – agonists of human V1a receptor, primary screen, counter-screen for OXTR agonist project, fluorescence, CHO-V1R cells | Fluo-8 calcium fluorescence, agonist mode; 0% DMSO, 100% 3 nM vasopressin | activation, % at 3 µM | 320,000 tested, 0.25% active;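 active = activation above the mean activation of all tested compounds plus 3 SD, per screening run, cut at about 20% in these data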;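 also: signal is peak over basal fluorescence ratio across a 100 second FLIPR read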
Target sequence (P37288 whole entry, looked up): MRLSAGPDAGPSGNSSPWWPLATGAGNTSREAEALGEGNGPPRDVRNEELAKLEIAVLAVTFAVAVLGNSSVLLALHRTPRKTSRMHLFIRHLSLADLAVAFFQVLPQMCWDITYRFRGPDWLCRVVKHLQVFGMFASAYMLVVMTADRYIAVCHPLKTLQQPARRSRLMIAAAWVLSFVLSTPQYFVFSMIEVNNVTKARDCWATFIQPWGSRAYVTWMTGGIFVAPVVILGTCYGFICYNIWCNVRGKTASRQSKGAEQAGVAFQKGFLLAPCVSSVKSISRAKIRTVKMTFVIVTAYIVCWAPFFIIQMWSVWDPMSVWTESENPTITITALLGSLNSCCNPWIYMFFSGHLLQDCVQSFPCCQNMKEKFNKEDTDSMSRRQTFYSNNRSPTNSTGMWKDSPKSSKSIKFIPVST
TAAR1 ag confirm – human TAAR1 agonists, retest of hits, confirmation, Fluo-8 calcium fluorescence, CHO RD-HGA16 cells | activation, % at 3 µM | scaled: DMSO 0%, maximal phenethylamine 100% | shares compounds with TAAR1 agonist | 2,400 tested, 82% active;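 active = activation above a cutoff set at the run's mean compound activation plus 3 SD, cut at about 39% in these data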
Ga16 nonsel ag – nonselective calcium mobilization agonists, CHO-Ga16 cells, counter-screen for hTAAR1 agonist project, cell-based, fluorescence, CHO-Ga16 parental line. shares compounds with TAAR1 agonist. Fluo-8 calcium fluorescence; normalized to maximal ATP response, DMSO zero. activation, % at 3 µM. 2,400 tested, 50% active;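 active = activation above the run cutoff, the mean activation over all tested wells plus 3 SD, cut at about 12% in these data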
TAAR1 desensitize – TAAR1 desensitization by agonist hits, confirmation, counter-screen for TAAR1 agonist project, cell-based, fluorescence, tachyphylaxis; shares compounds with TAAR1 agonist; CHO RD-HGA16 hTAAR1, Fluo-8 calcium, beta-PEA response inhibition; inhibition, % at 3 µM; 2,400 tested, 46% active; AID 651951, 2012;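 active = inhibition above the run cutoff, the mean inhibition of all test compounds plus 3 SD, cut at about 49% in these data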;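 also: beta-PEA stimulus applied at its EC80; loss of beta-PEA calcium signal after compound pretreatment read as receptor desensitization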
Ga16 nonsel ant – inhibition of ATP-evoked calcium response in CHO-Ga16 cells, counter-screen for TAAR1 agonist project, cell-based, fluorescence. CHO-Ga16 ATP-induced calcium, Fluo-8 fluorescence. AID 651952, 2012. 2,400 tested, 39% active. shares compounds with TAAR1 agonist. inhibition, % at 3 µM;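 active = inhibition above the plate's mean compound inhibition plus 3 SD, computed per plate, cut at about 22% in these data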
Large screens that a line does not name were inactive (follow-up assays come after a bar, where shown). Compounds with a hit are over-represented: about 2.3% of the library has one in this group of screens.

Oc1cc2c(c(Cl)c1O)CCNCC2c1ccccc1 (stereo unspecified)	TAAR1 agonist 44 | TAAR1 ag confirm 73 | Ga16 nonsel ag inactive | TAAR1 desensitize 57 | Ga16 nonsel ant inactive
CC1CC(C)CN(C(=O)c2cccc(S(=O)(=O)NCc3ccccc3)c2)C1 (stereo unspecified)	TAAR1 agonist 58 | TAAR1 ag confirm 50 | Ga16 nonsel ag inactive | TAAR1 desensitize inactive | Ga16 nonsel ant inactive
Cn1cccc1/C=N/n1c(-c2ccc(Cl)cc2Cl)n[nH]c1=S	TAAR1 agonist 62, OXTR ag 26, V1aR counter 21 | TAAR1 ag confirm 53 | Ga16 nonsel ag 26 | TAAR1 desensitize inactive | Ga16 nonsel ant 24
c1ccc(CCN2CN(CCCN3CCOCC3)c3nc4ccccc4n3C2)cc1	none (no result: TAAR1 agonist, TAAR1 antag) | Ga16 nonsel ag inactive | Ga16 nonsel ant inactive
C/C(=N\NC(=O)c1nnn(-c2nonc2N)c1-c1ccc2c(c1)OCO2)c1ccc(C)cc1	TAAR1 agonist 125, TAAR1 antag 80 | TAAR1 ag confirm 127 | Ga16 nonsel ag 94 | TAAR1 desensitize 83 | Ga16 nonsel ant 64
O=C(Nc1c(-c2ccc(Cl)cc2)[nH][nH]c1=O)c1ccc(Br)cc1	none (no result: OXTR ag, OXTR potentiate, V1aR counter)
Nc1nc(NCC2CCCO2)nc(NCC2CCCO2)c1[N+](=O)[O-] (stereo unspecified)	none
CCOC(=O)N[C@H](C(=O)N1CCC[C@H]1C(=O)NCCc1ccccc1Cl)c1ccccc1	TAAR1 agonist 68.9, TAAR1 antag 63.6 (no result: OXTR ag, OXTR potentiate, V1aR counter) | TAAR1 ag confirm 84.5 | Ga16 nonsel ag inactive | TAAR1 desensitize 83.3 | Ga16 nonsel ant inactive
C=CCc1cc(OC)ccc1OCCOCCN1CCc2ccccc2C1	TAAR1 agonist 48 | TAAR1 ag confirm 56 | Ga16 nonsel ag inactive | TAAR1 desensitize inactive | Ga16 nonsel ant inactive
O=C1CCCCC1Sc1nnc(-c2ccc3c(c2)OCO3)o1 (stereo unspecified)	none
CCN1C(N(C)CCc2cccs2)=N[C@@H](c2ccccc2)C(C(=O)OC)=C1C	TAAR1 agonist 68 | TAAR1 ag confirm 74 | Ga16 nonsel ag inactive | TAAR1 desensitize inactive | Ga16 nonsel ant inactive
CCCCCCCCCCn1c2c(c(=N)c3c1CCC3)CCC2	TAAR1 agonist 47.1 | TAAR1 ag confirm 52.5 | Ga16 nonsel ag 23.2 | TAAR1 desensitize inactive | Ga16 nonsel ant 36.7
CCOc1ccc(NS(=O)(=O)c2ccc(NC(=S)NC(=O)C(C)C)cc2)cc1	TAAR1 agonist 59.3 | TAAR1 ag confirm 42.4 | Ga16 nonsel ag 20.4 | TAAR1 desensitize inactive | Ga16 nonsel ant inactive
c1ccc(CCNc2c3c(nc4ncnn24)CCC3)cc1	TAAR1 agonist 62.2 | TAAR1 ag confirm 89.8 | Ga16 nonsel ag inactive | TAAR1 desensitize inactive | Ga16 nonsel ant inactive
CCc1cc(C(=O)N/N=C/c2ccc(OC)cc2)c2ccccc2n1	none
CCOC(=O)c1cn(C2CC2)c2c(F)c(F)c(F)cc2c1=O	TAAR1 agonist 48.7 | TAAR1 ag confirm inactive | Ga16 nonsel ag inactive | TAAR1 desensitize inactive | Ga16 nonsel ant inactive
O=C(CNCCc1ccccc1)Nc1ccc(C(=O)N2CCCCC2)cc1	TAAR1 agonist 46 | TAAR1 ag confirm 69 | Ga16 nonsel ag inactive | TAAR1 desensitize inactive | Ga16 nonsel ant inactive
COc1ccc(CN2C(=O)C(CC(=O)NCCc3ccccn3)CC(C(=O)N(C)C)=C2C)cc1 (stereo unspecified)	TAAR1 agonist 46.4 (no result: OXTR ag, OXTR potentiate, V1aR counter) | TAAR1 ag confirm 61.8 | Ga16 nonsel ag inactive | TAAR1 desensitize inactive | Ga16 nonsel ant inactive
COc1ccccc1-c1cc(C2CC2)nc(N)c1C#N	none
O=C(COC(=O)COc1ccccc1)Nc1cccc([N+](=O)[O-])c1	none
CCC(OC(=O)C(CC(C)C)NC(=O)c1ccccc1)C(=O)Nc1nnc(C)s1 (stereo unspecified)	none
Cn1c(CN2CCCC2)nc2cc(NS(=O)(=O)c3ccc(Cl)cc3)ccc21	TAAR1 agonist 69 | TAAR1 ag confirm 93 | Ga16 nonsel ag 30 | TAAR1 desensitize inactive | Ga16 nonsel ant inactive
O=C(O)c1cccc(N2C(=O)c3cccc4c(Cl)ccc(c34)C2=O)c1	none
Cc1ccc(NC(=O)CCc2nnc3ccc(NCc4ccco4)nn23)cc1	none
Cc1cc2nc(C(C)(C)C)c(Cc3cccc(F)c3)n2c(C)c1Br	none (no result: OXTR ag, OXTR potentiate, V1aR counter)
NC(=O)Nc1ccc(C(=O)OCC(=O)c2c[nH]c3ccccc23)cc1	TAAR1 agonist 47.7 | TAAR1 ag confirm 59.1 | Ga16 nonsel ag inactive | TAAR1 desensitize inactive | Ga16 nonsel ant inactive
CC1CCc2c(sc(NS(=O)(=O)c3ccccc3)c2C(=O)OC(C)C)C1 (stereo unspecified)	TAAR1 agonist 43 | TAAR1 ag confirm inactive | Ga16 nonsel ag 19 | TAAR1 desensitize inactive | Ga16 nonsel ant 26
O=C(O)/C=C/C(=O)NCc1csc2ccccc12	none (no result: TAAR1 agonist, TAAR1 antag) | Ga16 nonsel ag inactive | Ga16 nonsel ant inactive
